According to ChEMBL document CHEMBL1137710, “Synthesis and in vitro antitumor activity of new quinoxaline derivatives” (2009):

Tests used:
Assay type in all cases: functional
MCF7 = assay: Anticancer activity against human MCF7 cells assessed as cell growth at 100 uM after 48 hrs by sulforhodamine B assay; conditions: MCF7, 48 h, read-out: Activity
SF-268 [1] = assay: Anticancer activity against human SF268 cells assessed as cell growth at 100 uM after 48 hrs by sulforhodamine B assay; conditions: SF-268, 48 h, read-out: Activity
K562 = assay: Growth inhibition of human K562 cells after 48 hrs by sulforhodamine B assay; conditions: K562, 48 h
Method in brief: (§1)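 NCI 60-human-tumor-cell-line panel, with compounds tested over a 5-log dose range. Values are taken from dose-response curves as log10 molar concentrations: GI50 is 50% net growth inhibition, TGI is total growth inhibition, and LC50 is 50% net cell death.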

[2] = Growth inhibition of human […] cells after 48 hrs by sulforhodamine B assay; method in brief: as §1
NCI-H23 = assay: Growth inhibition of human NCI-H23 cells after 48 hrs by sulforhodamine B assay; conditions: NCI-H23, 48 h; method in brief: as §1
NCI-H322M = assay: Growth inhibition of human NCI-H322M cells after 48 hrs by sulforhodamine B assay; method in brief: as §1
NCI-H522 = assay: Growth inhibition of human NCI-H522 cells after 48 hrs by sulforhodamine B assay; conditions: NCI-H522, 48 h; method in brief: as §1
COLO 205 = assay: Growth inhibition of human COLO205 cells after 48 hrs by sulforhodamine B assay; conditions: COLO 205, 48 h; method in brief: as §1
HCT-116 = assay: Growth inhibition of human HCT116 cells after 48 hrs by sulforhodamine B assay; conditions: HCT-116, 48 h; method in brief: as §1
SW-620 = assay: Growth inhibition of human SW620 cells after 48 hrs by sulforhodamine B assay; conditions: SW-620, 48 h
Method in brief: (§2)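 Run in the NCI 60-human-tumour-cell-line panel, tested over a 5-log dose range. Dose–response curves gave three values per cell line, each as a log10 molar concentration: GI50 (50% inhibition of net cell growth), TGI (total inhibition of net growth) and LC50 (50% net cell death). The mean graph midpoint is the arithmetic mean over all lines, with insensitive lines entered at the highest concentration tested.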

SF-268 [3] = assay: Growth inhibition of human SF268 cells after 48 hrs by sulforhodamine B assay; conditions: SF-268, 48 h; method in brief: as §1
SF-295 = assay: Growth inhibition of human SF295 cells after 48 hrs by sulforhodamine B assay; conditions: SF-295, 48 h; method in brief: as §1
SNB-19 = assay: Growth inhibition of human SNB19 cells after 48 hrs by sulforhodamine B assay; conditions: SNB-19, 48 h; method in brief: as §2
U-251 = assay: Growth inhibition of human U251 cells after 48 hrs by sulforhodamine B assay; conditions: U-251, 48 h; method in brief: as §2
LOX IMVI = assay: Growth inhibition of human LOXIMVI cells after 48 hrs by sulforhodamine B assay; method in brief: as §1
M14 = assay: Growth inhibition of human M14 cells after 48 hrs by sulforhodamine B assay; conditions: M14, 48 h; method in brief: as §1
SK-MEL-2 = assay: Growth inhibition of human SK-MEL-2 cells after 48 hrs by sulforhodamine B assay; conditions: SK-MEL-2, 48 h; method in brief: as §1
SK-MEL-28 = assay: Growth inhibition of human SK-MEL-28 cells after 48 hrs by sulforhodamine B assay; conditions: SK-MEL-28, 48 h; method in brief: as §1
SK-MEL-5 = assay: Growth inhibition of human SK-MEL-5 cells after 48 hrs by sulforhodamine B assay; conditions: SK-MEL-5, 48 h; method in brief: as §1
UACC-62 = assay: Growth inhibition of human UACC62 cells after 48 hrs by sulforhodamine B assay; conditions: UACC-62, 48 h; method in brief: as §2
OVCAR-3 = assay: Growth inhibition of human OVCAR-3 cells after 48 hrs by sulforhodamine B assay; conditions: OVCAR-3, 48 h; method in brief: as §1
OVCAR-4 = assay: Growth inhibition of human OVCAR4 cells after 48 hrs by sulforhodamine B assay; conditions: OVCAR-4, 48 h; method in brief: as §1
OVCAR-5 = assay: Growth inhibition of human OVCAR5 cells after 48 hrs by sulforhodamine B assay; conditions: OVCAR-5, 48 h; method in brief: as §1
786-0 = assay: Growth inhibition of human 786-0 cells after 48 hrs by sulforhodamine B assay; conditions: 786-0, 48 h; method in brief: as §1
CAKI-1 = assay: Growth inhibition of human Caki1 cells after 48 hrs by sulforhodamine B assay; conditions: CAKI-1, 48 h; method in brief: as §1
RXF 393 = assay: Growth inhibition of human RXF393 cells after 48 hrs by sulforhodamine B assay; conditions: RXF 393, 48 h; method in brief: as §1
NCI/ADR-RES = assay: Growth inhibition of human NCI/ADR-RES cells after 48 hrs by sulforhodamine B assay; method in brief: as §1
MDA-MB-231 = assay: Growth inhibition of human MDA-MB-231 cells after 48 hrs by sulforhodamine B assay; conditions: MDA-MB-231, 48 h; method in brief: as §1
[4] = Growth inhibition of human Hs 578T cells after 48 hrs by sulforhodamine B assay; method in brief: as §1
MDA-MB-435 = assay: Growth inhibition of human MDA-MB-435 cells after 48 hrs by sulforhodamine B assay; conditions: MDA-MB-435, 48 h; method in brief: as §1
[5] = read-out: pLC50 (the source's name) (converted)

For `COc1cc(CNc2nc3cc(N)cc(N)c3nc2-c2ccccc2)cc(OC)c1`, the growth at 100 µM (MCF7) was -72%, the growth at 100 µM (SF-268 [1]) was -28% and the GI50 (K562) was 3.63 µM. The LC50 (K562) was > 100 µM, the TGI (K562; read-out: pTGI (converted)) was 9.33 µM and the GI50 [2] was 2.19 µM. The LC50 [2] was > 100 µM, the TGI ([2]; read-out: pTGI (converted)) was 6.17 µM and the GI50 (NCI-H23) was 16.2 µM. The LC50 (50% net cell kill concentration) (NCI-H23) was > 100 µM, the TGI (NCI-H23; read-out: pTGI (converted)) was > 100 µM and the GI50 (NCI-H322M) was 44.7 µM. The LC50 (NCI-H322M) was > 100 µM, the TGI (NCI-H322M; read-out: pTGI (converted)) was > 100 µM and the GI50 (NCI-H522) was 2.88 µM. For the same molecule, the LC50 (NCI-H522) was > 100 µM, the TGI (NCI-H522; read-out: pTGI (converted)) was 22.9 µM and the GI50 (COLO 205) was 2.4 µM. For the same molecule, the LC50 (50% net cell kill) (COLO 205) was > 100 µM, the TGI (COLO 205; read-out: pTGI (converted)) was 6.03 µM and the GI50 (HCT-116) was 3.09 µM. For the same molecule, the LC50 (concentration causing 50% net cell death) (HCT-116) was 72.4 µM, the TGI (HCT-116; read-out: pTGI (converted)) was 11.2 µM and the GI50 (SW-620) was 4.47 µM. The CC50 (SW-620; [5]) was > 100 µM, the TGI (SW-620; read-out: pTGI (converted)) was > 100 µM and the GI50 (SF-268 [3]) was 5.37 µM. The LC50 (SF-268 [3]) was > 100 µM, the TGI (SF-268 [3]; read-out: pTGI (converted)) was > 100 µM and the GI50 (SF-295) was 14.1 µM. The LC50 (50% net cell kill) (SF-295) was 87.1 µM, the TGI (SF-295; read-out: pTGI (converted)) was 35.5 µM and the GI50 (SNB-19) was 23.4 µM. For the same molecule, the LC50 (SNB-19) was > 100 µM, the TGI (SNB-19; read-out: pTGI (converted)) was > 100 µM and the GI50 (U-251) was 5.13 µM. The LC50 (50% net cell kill) (U-251) was > 100 µM, the TGI (U-251; read-out: pTGI (converted)) was > 100 µM and the GI50 (LOX IMVI) was 4.47 µM. The LC50 (LOX IMVI) was > 100 µM, the TGI (LOX IMVI; read-out: pTGI (converted)) was 81.3 µM and the GI50 (M14) was 10 µM. For the same molecule, the CC50 (M14; [5]) was > 100 µM, the TGI (M14; read-out: pTGI (converted)) was 49 µM and the GI50 (SK-MEL-2) was 7.76 µM. The CC50 (SK-MEL-2; [5]) was > 100 µM, the TGI (SK-MEL-2; read-out: pTGI (converted)) was 40.7 µM and the GI50 (SK-MEL-28) was 1.78 µM. For the same molecule, the CC50 (SK-MEL-28; [5]) was > 100 µM, the TGI (SK-MEL-28; read-out: pTGI (converted)) was 8.71 µM and the GI50 (SK-MEL-5) was 12.9 µM. The CC50 (SK-MEL-5; [5]) was > 100 µM, the TGI (SK-MEL-5; read-out: pTGI (converted)) was 41.7 µM and the GI50 (UACC-62) was 5.37 µM. For the same molecule, the CC50 (UACC-62; [5]) was > 100 µM, the TGI (UACC-62; read-out: pTGI (converted)) was 30.9 µM and the GI50 (OVCAR-3) was 1.86 µM. The CC50 (OVCAR-3; [5]) was > 100 µM, the TGI (OVCAR-3; read-out: pTGI (converted)) was 4.57 µM and the GI50 (OVCAR-4) was 0.0141 µM. It also gave a CC50 (OVCAR-4; [5]) of 3.24 µM, a TGI (OVCAR-4; read-out: pTGI (converted)) of 0.977 µM and a GI50 (OVCAR-5) of 5.89 µM. For the same molecule, the CC50 (OVCAR-5; [5]) was > 100 µM, the TGI (OVCAR-5; read-out: pTGI (converted)) was 29.5 µM and the GI50 (786-0) was 12.6 µM. The CC50 (786-0; [5]) was > 100 µM, the TGI (786-0; read-out: pTGI (converted)) was 44.7 µM and the GI50 (CAKI-1) was 15.8 µM. For the same molecule, the CC50 (CAKI-1; [5]) was > 100 µM, the TGI (CAKI-1; read-out: pTGI (converted)) was > 100 µM and the GI50 (RXF 393) was 6.03 µM. The CC50 (RXF 393; [5]) was > 100 µM, the TGI (RXF 393; read-out: pTGI (converted)) was 58.9 µM and the GI50 (NCI/ADR-RES) was 5.5 µM. The CC50 (NCI/ADR-RES; [5]) was > 100 µM, the TGI (NCI/ADR-RES; read-out: pTGI (converted)) was 33.1 µM and the GI50 (MDA-MB-231) was 2.09 µM. For the same molecule, the CC50 (MDA-MB-231; [5]) was > 100 µM, the TGI (MDA-MB-231; read-out: pTGI (converted)) was 6.03 µM and the GI50 [4] was 8.51 µM. For the same molecule, the CC50 [4, 5] was > 100 µM, the TGI ([4]; read-out: pTGI (converted)) was > 100 µM and the GI50 (MDA-MB-435) was 2.14 µM. For the same molecule, the TGI (MDA-MB-435; read-out: pTGI (converted)) was 4.27 µM.
